Measurements collected from several papers.
Protocols differ between the studies behind these lines.
MET M1250T: Hepatocyte growth factor receptor (MET, Homo sapiens, UniProt P08581, M1250T)
MET Y1235D: Hepatocyte growth factor receptor (MET, Homo sapiens, UniProt P08581, Y1235D)
MET: Hepatocyte growth factor receptor (MET, Homo sapiens, UniProt P08581)

SMILES	target	test	setting	endpoint	result
Cn1cc(-c2cccc(N3CCc4c(sc5c4CC(C)(C)C5)C3=O)c2CO)cc(Nc2ccncn2)c1=O	MET M1250T	enzyme activity, inhibitor	1 µM	inhibition	5%
Nc1ncc(-c2nc(N3CCOCC3)nc(N3CCOCC3)n2)c(C(F)F)n1	MET Y1235D	cell-free assay, competition with immobilised ligand	10 µM	remaining binding	92%
N#CC1(c2ccccn2)CCN(Cc2cc(C(=O)O)c(=O)n3ccccc23)CC1	MET Y1235D	cell-free assay, competition with immobilised ligand	1 µM	remaining binding	99%
COc1ncccc1-c1cnn2ccc(N3CCN(C(=O)OC(C)C)CC3)nc12	MET	binding, competition with immobilised ligand	1 µM	remaining binding	88%
O=c1[nH]c2ccccc2n1C1CCN(Cc2ccc(-c3[nH]c4cc5ncnc5cc4nc3-c3ccccc3)cc2)CC1	MET	cell-free assay	0.5 µM	remaining signal	102%
C#Cc1n[nH]c2c(-c3cn(C(C)c4ccccn4)c(=O)[nH]c3=O)cc(F)cc12 (stereo not shown)	Hepatocyte growth factor receptor (MET, Homo sapiens, UniProt P08581, D1228H)	enzyme activity, inhibitor	1 µM	inhibition	100%
Cn1cncc1[C@](O)(COc1ccc(C#N)cc1-c1ccc(OC(F)(F)F)cc1)c1ccc(C#N)cc1	MET M1250T	cell-free assay, competition with immobilised ligand	1 µM	remaining binding	100%
Cn1cc(-c2cc(F)cc(N3CCn4c(cc5c4CCCC5)C3=O)c2CO)cc(Nc2ccc(N3CCN(C4COC4)CC3)cn2)c1=O	MET	enzyme activity, inhibitor	0.1 µM	inhibition	15%
CC(C)(C)c1cc(C=C(C#N)C#N)cc(Br)c1O	MET	enzyme activity, inhibitor	0.5 µM	remaining activity	111%
Cc1nn(C)cc1-c1nc2c(N3CCN(Cc4ccc(Cl)cc4)CC3)c(Cl)cnc2[nH]1	MET	binding, competition with immobilised ligand	1 µM	remaining binding	83%
